Assay outcomes as filed in PubChem BioAssay.
An excerpt weighted towards active compounds, which were near 1.5% of everything screened.
NR1D1 modulator: Rev-erb alpha (human) modulation; Rev-erbα–FITC-DNA binding, fluorescence polarization, 90 min; 0.79% of 370,000 active; P20393; AID 1259318; activity, % at 10 µM;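 active = activity above about 14%, limit read from the data; passing the limit was not always enough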;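 note: 0% = DMSO wells with 35 nM protein and 100% = DMSO wells with 750 nM protein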
NR2E3 ag-1: agonists of human NR2E3 nuclear receptor | 0.35% of 360,000 active | inhibition of corepressor binding, % at 3.98 µM | CHO-S Gal4-NCOR/VP16-NR2E3 two-hybrid, luciferase | AID 602229 | Q9Y5X4;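 active = inhibition above the mean of all tested compounds plus 3 SD, cut at about 70% in these data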;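 note: 0% = DMSO with NR2E3 transfected cells and 100% = cells lacking NR2E3 construct; higher means lower luciferase signal from less NR2E3 corepressor binding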
Target sequence (Q9Y5X4 whole entry, looked up, the tested form may be a part): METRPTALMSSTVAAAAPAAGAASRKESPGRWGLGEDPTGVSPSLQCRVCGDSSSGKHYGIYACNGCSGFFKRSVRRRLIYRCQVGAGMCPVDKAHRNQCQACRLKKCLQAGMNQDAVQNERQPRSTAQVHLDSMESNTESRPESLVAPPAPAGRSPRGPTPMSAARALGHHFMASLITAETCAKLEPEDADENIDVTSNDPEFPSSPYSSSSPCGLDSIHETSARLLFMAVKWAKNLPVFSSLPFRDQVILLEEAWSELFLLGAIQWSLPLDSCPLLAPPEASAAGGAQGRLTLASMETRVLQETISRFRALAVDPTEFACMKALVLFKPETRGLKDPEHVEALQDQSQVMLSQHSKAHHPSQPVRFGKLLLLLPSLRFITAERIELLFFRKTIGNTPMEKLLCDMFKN
PG9 Ab binder: PG9 antibody binding by small molecule; TR-FRET gp120-PG9 antibody binding; inhibition, % at 6.7 µM; 0.43% of 360,000 active; AID 624416; in the data active = inhibition above about 8.5%
NR2E3 ag-2: NR2E3 (human) agonism. Q9Y5X4. GST-NR2E3/biotin-RetCOR TR-FRET, 1536-well. inhibition of corepressor binding, % at 4.78 µM. 0.12% of 320,000 active. AID 2300;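 active = percent inhibition above the cutoff of mean plus 3 SD of all tested compounds, set per screening campaign, cut at about 20% in these data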;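 note: 0% = DMSO wells and 100% = biotin wells as full block of FRET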
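System: GST-NR2E3 and biotin-RetCOR proteins; probe or stimulus: 7 nM biotin-RetCOR; doses: compound at 4.8 µM, single dose; schedule: Compound–protein incubation for 5 h at 4 °C; detection: time-resolved FRET; read-out: percent inhibition; controls: biotin wells as high control, 0.6% DMSO wells as low control; format: 1536-well plates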
NR1D1 mod conf: Rev-erb alpha (human) modulation, hit confirmation; shares compounds with NR1D1 modulator; Rev-erb alpha FITC-DNA binding, fluorescence polarization, 90 min; activation, % at 25 µM; 61% of 3,000 active;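 active = activation at or above a set limit, or at least 3 SD above the negative control mean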;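 note: 0% = 35 nM protein with DMSO and 100% = 750 nM protein high control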
RORg counter: affects RORgamma DNA binding in a Rev-erb alpha counter-screen | shares compounds with NR1D1 modulator | purified RORgamma protein-FITC-DNA binding, fluorescence polarization | IC50, µM | 8% of 910 active;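 active = Compounds whose fitted half-maximal concentration for disrupting protein-DNA binding is below 10 micromolar; the record names Rev-erb in its text, so the target is in doubt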
* marks the source's active call; other numbers are inactive results; i = inactive; · = not tested or not shown.

SMILES	NR1D1 modulator	NR2E3 ag-1	PG9 Ab binder	NR2E3 ag-2	NR1D1 mod conf	others
O=C(CSc1nc2ccccc2c(=O)n1-c1ccc(F)cc1)Nc1cc(S(=O)(=O)N2CCOCC2)ccc1Cl	65*	-11	-1	-1	34*	RORg counter=>40
CCC(Oc1ccccc1)C(=O)Nc1cc(C(F)(F)F)ccc1N1CCOCC1 (stereo not given)	16*	28	0	9	12
CCOC(=O)c1sc(NC(=O)c2ccccc2OCC)nc1C	36*	-45	-1	2	4
CCOC(=O)c1c(SCC(=O)Nc2nccs2)nc(C)c(C)c1C	-1	-138	0	·	·
Cc1cc(N2C(=O)C(O)=C(C(=O)c3ccco3)C2c2cccc(Cl)c2)no1 (stereo not given)	-1	-10	3	9	·
Cn1cc(C(=O)NC2CCCCCC2)c(=O)c2cc(S(=O)(=O)N3CCCC3)ccc21	32*	-10	3	2	18*
CCOc1cccc2cc(C(N)=O)c(=NCc3ccccc3)oc12	48*	-9	-3	1	17*
Cc1ccc(N=Cc2c(O)c3ccccc3oc2=O)c(C)c1	46*	-19	1	-2	25*
COC(=O)CCC(=O)c1oc2ccc(Cl)cc2c1NC(=O)CCCN1C(=O)c2ccccc2C1=O	41*	7	1	2	28*
CC(=O)N1c2ccc(S(=O)(=O)N3CCC(C(=O)Nc4cccc(C)c4)CC3)cc2CC1C (stereo not given)	1	33	-1	-2	·
Cc1ccc(C#N)c(SCc2cc3c(cc2Cl)OCO3)n1	11	6	-4	5	·
CN1c2ccc(C#CC3CC3)cc2[C@@H]2[C@@H](CCN2C(=O)C2CCOCC2)[C@H]1CO	2	·	·	·	·
Cc1ccccc1-n1c(SCC(=O)Nc2ccccc2Cl)nc2n[nH]c(C)c2c1=N	0	4	-1	-2	·
CCNC(=S)NNC(=O)CSc1nnc(-c2ccccc2)n1-c1ccc(Cl)cc1	-5	·	·	·	·
CCN(CC)C(=O)c1ccc2c(=O)n(Cc3cccc(Br)c3)c(=S)[nH]c2c1	33*	·	3	0	13
CC1(C)Cc2nc3sc4c(OCc5ccccc5)ncnc4c3cc2CO1	38*	1	-2	-2	20*
CN(C)S(=O)(=O)c1ccc(C(=O)OCC(=O)c2csc(N3CCCCC3)n2)cc1	24*	-25	-1	3	11
Fc1ccc(-c2nc3ccc(Br)cn3c2Cc2cccc(Cl)c2)cc1	28*	-22	5	·	14*
CC1=C(C(=O)N2CCCC(C(=O)c3cccc(C(F)(F)F)c3)C2)OCCO1 (stereo not given)	-2	-21	1	1	·
O=C(Nc1ccc(Cl)cc1Cl)OC1CCC12CCC(c1ccccc1)CC2 (stereo not given)	-2	·	·	·	·
N#Cc1cc2c(nc1SCC(=O)Nc1sc3c(c1C#N)CCC3)CCCCCC2	11	-4	1	-2	·
CCCCCCN1CCS(=O)(=O)N(Cc2ccc(OC)cc2)C(C(=O)OC)C1 (stereo not given)	-1	·	·	·	·
CCN(C(=O)c1ccco1)c1nnc(-c2ccc(OC)cc2)s1	25*	-146	3	-2	-4
COc1ccc(NC(=O)CSc2nc(-c3ccc(C)cc3)cc(C(F)(F)F)c2C#N)cc1	24*	-17	1	0	41*	RORg counter=1.5*
O=C(Nc1cccc(O)c1)c1cc(-c2cccs2)on1	1	-22	-1	1	·
SMILES	NR1D1 modulator	NR2E3 ag-1	PG9 Ab binder	NR2E3 ag-2	NR1D1 mod conf	others
Cc1ccc2nc(-c3ccc(NC(=O)CN4C(=O)NC(C)(c5ccc(OC(F)F)cc5)C4=O)cc3)sc2c1 (stereo not given)	24*	-131	4	0	8
CCOc1ccc(NC(=O)c2ccc(NC(=O)c3cn4c5c(c(N6CCN(C)CC6)c(F)cc5c3=O)OCC4C)cc2)cc1 (stereo not given)	70*	-8	-1	3	41*
CC(C)Nc1ccc(Nc2ccnc3cc4ccccc4cc23)cc1	-11	-24	-14	-5	·
CCOC(=O)c1sc(=NC(=O)c2cccs2)n(C)c1C	31*	-117	0	-4	15
COC(=O)c1cn(NC(=O)Cc2ccc(OC)c(OC)c2)c(=O)c2ccccc12	12*	19	1	-1	0
CC(C)N(Cc1nccn1C)C(=O)c1cc(COc2ccc3ncccc3c2)on1	-4	15	0	0	·
Cc1nc(SCc2nc3ccccc3[nH]2)c2oc3ccccc3c2n1	-6	18	-5	-1	·
CCOC(=O)c1cnc2cc(C)nn2c1C	-4	-30	0	-2	·
CCOc1cc(/C=C2/C(=N)N3C=CSC3=NC2=O)ccc1OCCCOc1ccccc1C	18*	-24	-1	3	5
COc1ccc(-n2nc(C(=O)NCC(=O)NCc3ccc(F)cc3)c3ccccc3c2=O)c(OC)c1	27*	-43	0	·	2
Fc1ccc(-c2n[nH]c(=S)n2N=Cc2ccc(OCc3ccccc3)cc2)cc1	-2	·	·	·	·
O=C(Nc1nnc(-c2ccc(Br)cc2)o1)c1cccc(N2C(=O)CCC2=O)c1	18*	3	-2	6	0
O=C(Nc1nccs1)c1ccc(-c2ccc(Cl)cc2)o1	17	-122	1	2	·
C=C(C)CSc1nc(N)c2c(C)c(C)sc2n1	26*	-26	1	5	26*
C#CCOCCOCCOCCNc1nc(N2CCN(C(=O)Cn3cc(CCCN=C(N)N)nn3)CC2)nc(N2CCN(C(=O)[C@H](Cc3ccc(O)cc3)n3cc(CCO)nn3)CC2)n1	-1	·	·	·	·
COCC1=C(C(=O)OC(C)OC(=O)OC(C)C)N2C(=O)[C@@H](NC(=O)/C(=N/OC)c3csc(N)n3)[C@H]2SC1 (stereo not given in full)	6	·	·	·	·
CCN(CC)S(=O)(=O)c1ccc(C(=O)OCCN2C(=O)c3cccc4c(N5CCOCC5)ccc(c34)C2=O)cc1	278*	1	1	-2	217*	RORg counter=>40
C[C@]12CCC(=O)C=C1CCC1C2[C@@H](O)C[C@@]2(C)C1CC[C@]2(O)C(=O)COC(=O)CCC(=O)O (stereo not given in full)	0	·	·	·	·
O=C(O)c1ccc(N/N=C/c2ccc(C(F)(F)F)cc2)cc1	-2	-20	0	-1	·
COC(=O)[C@H](C(C)C)N(CCCc1cn(CC2CCCCC2)nn1)S(=O)(=O)c1ccccc1Br	4	·	·	·	·
CC(C)C(=O)NC(c1ccccc1)c1cc([N+](=O)[O-])c2cccnc2c1O (stereo not given)	4	20	-1	2	·
O=C(c1ccc(Br)o1)N1N=C(c2ccc(Cl)cc2)CC1c1ccco1 (stereo not given)	24*	-21	0	1	5
O=C(NCc1ccc2c(c1)OCO2)C1CCC(CNS(=O)(=O)c2cccc3nsnc23)CC1 (stereo not given)	34*	-4	1	3	28*	RORg counter=>40
CCOC(=O)c1sc(NC(=O)CC)nc1C	1	-5	-2	-1	·
COCc1cc(=O)n2[nH]cc(-c3ccccc3)c2n1	-9	-28	-6	1	·
CN(Cc1nc2ccccc2c(=O)[nH]1)C(=O)c1cc(-c2ccc(Br)cc2)nc2ccccc12	36*	-21	1	·	23*
